Test results reported in ChEMBL document CHEMBL1150692, “Isolation and synthesis of a new bioactive ellagic acid derivative from Combretum yunnanensis” (J Nat Prod, 2003).
≈ marks a conversion by molar mass, not a printed value.

Key:
P388 [1] = assay: Cytotoxicity against mouse P388 cells after 3 days by MTT assay; type: functional, cell-based; conditions: P388, 72 h
Summary of the method: (§1)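 Incubated with sample at 37 °C for 3 or 4 days; viable cell number then estimated by MTT colorimetric assay.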

Protease = Protease (Human immunodeficiency virus 1, UniProt Q9YQ12); assay: Inhibition of HIV1 protease
B16 = assay: Cytotoxicity against mouse B16 cells after 3 days by MTT assay; type: functional, cell-based; conditions: B16, 72 h; summary of the method: as §1
HeLa = assay: Cytotoxicity against human HeLa cells after 3 days by MTT assay; type: functional, cell-based; conditions: 72 h; summary of the method: as §1
P388 [2] = assay: Cytotoxicity against adriamycin-resistant mouse P388 cells after 3 days by MTT assay; type: functional, cell-based; conditions: P388, 72 h; summary of the method: as §1
K562 [3] = assay: Cytotoxicity against human K562 cells after 3 days by MTT assay; type: functional, cell-based; conditions: K562, 72 h; summary of the method: as §1
K562 [4] = assay: Cytotoxicity against adriamycin-resistant human K562 cells after 3 days by MTT assay; type: functional, cell-based; conditions: K562, 72 h; summary of the method: as §1
KB = assay: Cytotoxicity against human KB cells after 3 days by MTT assay; type: functional, cell-based; conditions: 72 h; summary of the method: as §1
Mus musculus = assay: Toxicity in mouse at 100 mg/kg, ip; type: organism-based; design: dose 100 mg/kg, route intraperitoneal; conditions: in vivo

Sequence of Protease (Q9YQ12 whole entry): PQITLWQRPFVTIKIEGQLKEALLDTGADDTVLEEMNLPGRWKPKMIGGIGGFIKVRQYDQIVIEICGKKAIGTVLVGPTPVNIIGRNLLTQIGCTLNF

For `CC(=O)O[C@@H]1[C@@H](O)[C@@H](O)[C@H](Oc2cc3c(=O)oc4c(O)c(O)cc5c(=O)oc(c2O)c3c45)O[C@H]1C`, the IC50 (P388 [1]) was 52 µg/mL (≈ 106 µM), the IC50 (Protease) was 22.4 µM and the IC50 (B16) was 52 µg/mL (≈ 106 µM). The IC50 (HeLa) was 76 µg/mL (≈ 155 µM), the IC50 (P388 [2]) was 19 µg/mL (≈ 38.7 µM) and the IC50 (K562 [3]) was 80 µg/mL (≈ 163 µM). The IC50 (K562 [4]) was 56 µg/mL (≈ 114 µM), the IC50 (KB) was 61 µg/mL (≈ 124 µM) and the Activity (Mus musculus) was “Non-toxic”.

`C[C@@H]1O[C@@H](Oc2cc3c(=O)oc4c(O)c(O)cc5c(=O)oc(c2O)c3c45)[C@H](O)[C@H](O)[C@H]1O` [ESCHWEILENOL C] showed an IC50 (P388 [1]) of 62 µg/mL (≈ 138 µM), an IC50 (Protease) of 10.7 µM and an IC50 (B16) of 88 µg/mL (≈ 196 µM). It also gave an IC50 (HeLa) of 86.5 µg/mL (≈ 193 µM), an IC50 (P388 [2]) of 53 µg/mL (≈ 118 µM) and an IC50 (K562 [3]) of 82 µg/mL (≈ 183 µM). The IC50 (K562 [4]) was 67 µg/mL (≈ 149 µM) and the IC50 (KB) was 98 µg/mL (≈ 219 µM).
